Measurements: ChEMBL document CHEMBL5247575 (J Med Chem, 2018)

Key:
[1] = test system: Acinetobacter baumannii; experiment: Synergistic antibacterial activity against ADC deleted Acinetobacter baumannii transfected with pWH1266 producing OXA-24/40 assessed as cefepime MIC at 4 ug/ml by broth microdilution method; format: functional; conditions: dose 4 µg/ml
[2] = test system: Klebsiella pneumoniae; experiment: Synergistic antibacterial activity against Klebsiella pneumoniae 729/1679 producing KPC-3 assessed as cefepime MIC at 4 ug/ml by broth microdilution method; format: functional; conditions: dose 4 µg/ml
In short: (§1)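 Broth microdilution per CLSI guidelines, using custom frozen panels. […] Each partner drug was also tested alone. MICs were run in triplicate and the modal value is reported.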

[3] = test system: Pseudomonas aeruginosa; experiment: Synergistic antibacterial activity against Pseudomonas aeruginosa CL232 assessed as meropenem MIC at 4 ug/ml by broth microdilution method; format: functional; conditions: dose 4 µg/ml
[4] = test system: Escherichia coli; experiment: Antibacterial activity against Escherichia coli DH10B by broth microdilution method; format: functional
[5] = test system: Acinetobacter baumannii; experiment: Synergistic antibacterial activity against Acinetobacter baumannii PR359 producing OXA-23 assessed as cefepime MIC at 4 ug/ml by broth microdilution method; format: functional; conditions: dose 4 µg/ml
[6] = test system: Escherichia coli; experiment: Synergistic antibacterial activity against Escherichia coli DH10B transfected with pBC SK (-) OXA-48 assessed as cefepime MIC at 4 ug/ml by broth microdilution method; format: functional; conditions: dose 4 µg/ml; in short: as §1
[7] = test system: Escherichia coli; experiment: Synergistic antibacterial activity against Escherichia coli DH10B transfected with pBC SK (-) KPC-2 assessed as cefepime MIC at 4 ug/ml by broth microdilution method; format: functional; conditions: dose 4 µg/ml
[8] = test system: Acinetobacter baumannii; experiment: Synergistic antibacterial activity against Acinetobacter baumannii PR381 producing OXA-24/40 assessed as cefepime MIC at 4 ug/ml by broth microdilution method; format: functional; conditions: dose 4 µg/ml
[9] = test system: Escherichia coli; experiment: Synergistic antibacterial activity against Escherichia coli DH10B transfected with pBR322-catI-KPC-2 assessed as cefepime MIC at 4 ug/ml by broth microdilution method; format: functional; conditions: dose 4 µg/ml; in short: as §1
[10] = test system: Klebsiella pneumoniae; experiment: Synergistic antibacterial activity against Klebsiella pneumoniae 1315/2198 producing KPC-3 assessed as cefepime MIC at 4 ug/ml by broth microdilution method; format: functional; conditions: dose 4 µg/ml; in short: as §1
[11] = test system: Klebsiella pneumoniae; experiment: Synergistic antibacterial activity against Klebsiella pneumoniae jefferson 1773 producing OXA-181 assessed as meropenem MIC at 4 ug/ml by broth microdilution method; format: functional; conditions: dose 4 µg/ml
[12] = test system: Bacteria; experiment: Inhibition of bacteria PDC-3 assessed as half life using nitrocefin as substrate
[13] = test system: Klebsiella pneumoniae; experiment: Synergistic antibacterial activity against Klebsiella pneumoniae 776/1742 producing KPC-2 assessed as cefepime MIC at 4 ug/ml by broth microdilution method; format: functional; conditions: dose 4 µg/ml
[14] = test system: Klebsiella pneumoniae; experiment: Synergistic antibacterial activity against Klebsiella pneumoniae 440/1360 producing KPC-2 assessed as cefepime MIC at 4 ug/ml by broth microdilution method; format: functional; conditions: dose 4 µg/ml; in short: as §1
[15] = test system: Klebsiella pneumoniae; experiment: Synergistic antibacterial activity against Klebsiella pneumoniae 776/1742 producing KPC-2 assessed as meropenem MIC at 8 ug/ml by broth microdilution method; format: functional; conditions: dose 8 µg/ml
[16] = test system: Klebsiella pneumoniae; experiment: Synergistic antibacterial activity against Klebsiella pneumoniae 729/1679 producing KPC-3 assessed as meropenem MIC at 8 ug/ml by broth microdilution method; format: functional; conditions: dose 8 µg/ml; in short: as §1
[17] = test system: Acinetobacter baumannii; experiment: Synergistic antibacterial activity against ADC deleted Acinetobacter baumannii transfected with pWH1266 OXA-23 assessed as cefepime MIC at 8 ug/ml by broth microdilution method; format: functional; conditions: dose 8 µg/ml
[18] = test system: Escherichia coli; experiment: Synergistic antibacterial activity against Escherichia coli DH10B transfected with pBC SK (-) KPC-3 assessed as meropenem MIC at 8 ug/ml by broth microdilution method; format: functional; conditions: dose 8 µg/ml
[19] = test system: Klebsiella pneumoniae; experiment: Synergistic antibacterial activity against Klebsiella pneumoniae jefferson 1775 producing OXA-48 assessed as cefepime MIC at 8 ug/ml by broth microdilution method; format: functional; conditions: dose 8 µg/ml
[20] = test system: Escherichia coli; experiment: Synergistic antibacterial activity against Escherichia coli DH10B transfected with pBC SK (-) OXA-48 assessed as cefepime MIC at 8 ug/ml by broth microdilution method; format: functional; conditions: dose 8 µg/ml; in short: as §1
[21] = test system: Pseudomonas aeruginosa; experiment: Synergistic antibacterial activity against Pseudomonas aeruginosa 839 assessed as meropenem MIC at 8 ug/ml by broth microdilution method; format: functional; conditions: dose 8 µg/ml
[22] = test system: Klebsiella pneumoniae; experiment: Synergistic antibacterial activity against Klebsiella pneumoniae 1398/2291 producing KPC-3 assessed as cefepime MIC at 8 ug/ml by broth microdilution method; format: functional; conditions: dose 8 µg/ml; in short: as §1
[23] = test system: Klebsiella pneumoniae; experiment: Synergistic antibacterial activity against Klebsiella pneumoniae CAV 1543 producing OXA-48 assessed as cefepime MIC at 8 ug/ml by broth microdilution method; format: functional; conditions: dose 8 µg/ml
[24] = test system: Acinetobacter baumannii; experiment: Synergistic antibacterial activity against Acinetobacter baumannii PR448 producing OXA-23 assessed as cefepime MIC at 8 ug/ml by broth microdilution method; format: functional; conditions: dose 8 µg/ml
In short: (§2)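 Broth microdilution per CLSI guidelines in frozen panels. Test compound held at fixed 8 mg/L while the partner β-lactam concentration was increased. Run in triplicate; modal MIC reported.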

[25] = test system: Escherichia coli; experiment: Synergistic antibacterial activity against Escherichia coli DH10B transfected with pBR322-catI-KPC-2 assessed as cefepime MIC at 8 ug/ml by broth microdilution method; format: functional; conditions: dose 8 µg/ml; in short: as §1
[26] = test system: Acinetobacter baumannii; experiment: Synergistic antibacterial activity against Acinetobacter baumannii PR420 producing OXA-23/24/40 assessed as cefepime MIC at 8 ug/ml by broth microdilution method; format: functional; conditions: dose 8 µg/ml
[27] = test system: Klebsiella pneumoniae; experiment: Synergistic antibacterial activity against Klebsiella pneumoniae 11978 producing OXA-48 assessed as meropenem MIC at 8 ug/ml by broth microdilution method; format: functional; conditions: dose 8 µg/ml; in short: as §1
[28] = test system: Acinetobacter baumannii; experiment: Synergistic antibacterial activity against Acinetobacter baumannii PR363 producing OXA-23 assessed as meropenem MIC at 8 ug/ml by broth microdilution method; format: functional; conditions: dose 8 µg/ml
[29] = test system: Klebsiella pneumoniae; experiment: Synergistic antibacterial activity against Klebsiella pneumoniae 1354/2241 producing KPC-3 assessed as meropenem MIC at 8 ug/ml by broth microdilution method; format: functional; conditions: dose 8 µg/ml; in short: as §1
[30] = test system: Acinetobacter baumannii; experiment: Synergistic antibacterial activity against Acinetobacter baumannii PR359 producing OXA-23 assessed as meropenem MIC at 8 ug/ml by broth microdilution method; format: functional; conditions: dose 8 µg/ml; in short: as §2
[31] = test system: Acinetobacter baumannii; experiment: Synergistic antibacterial activity against Acinetobacter baumannii PR474 producing OXA-23/24/40 assessed as cefepime MIC at 8 ug/ml by broth microdilution method; format: functional; conditions: dose 8 µg/ml
[32] = test system: Escherichia coli; experiment: Synergistic antibacterial activity against Escherichia coli DH10B assessed as meropenem MIC at 8 ug/ml by broth microdilution method; format: functional; conditions: dose 8 µg/ml
[33] = test system: Escherichia coli; experiment: Synergistic antibacterial activity against Escherichia coli DH10B transfected with pBC SK (-) PDC-3 assessed as meropenem MIC at 8 ug/ml by broth microdilution method; format: functional; conditions: dose 8 µg/ml; in short: as §1
[34] = test system: Pseudomonas aeruginosa; experiment: Synergistic antibacterial activity against Pseudomonas aeruginosa 776 assessed as meropenem MIC at 8 ug/ml by broth microdilution method; format: functional; conditions: dose 8 µg/ml
[35] = test system: Acinetobacter baumannii; experiment: Synergistic antibacterial activity against Acinetobacter baumannii PR323 producing OXA-24/40 assessed as cefepime MIC at 8 ug/ml by broth microdilution method; format: functional; conditions: dose 8 µg/ml
[36] = test system: Escherichia coli; experiment: Synergistic antibacterial activity against Escherichia coli DH10B transfected with pBC SK (-) KPC-2 assessed as meropenem MIC at 8 ug/ml by broth microdilution method; format: functional; conditions: dose 8 µg/ml
[37] = test system: Escherichia coli; experiment: Synergistic antibacterial activity against Escherichia coli DH10B transfected with pBC SK (-) KPC-2 assessed as cefepime MIC at 8 ug/ml by broth microdilution method; format: functional; conditions: dose 8 µg/ml
[38] = test system: Escherichia coli; experiment: Synergistic antibacterial activity against Escherichia coli DH10B transfected with pBR322-catI-KPC-2 assessed as meropenem MIC at 8 ug/ml by broth microdilution method; format: functional; conditions: dose 8 µg/ml; in short: as §1

SMILES: NC(=O)[C@@H]1CC[C@@H]2CN1C(=O)N2OS(=O)(=O)[O-].[Na+] [AVIBACTAM SODIUM]
- MIC [1]: > 16 µg/mL
- MIC [2]: 0.25 µg/mL
- MIC [3]: > 16 µg/mL
- MIC [4]: 4 µg/mL
- MIC [5]: 16 µg/mL
- MIC [6]: ≤ 0.12 µg/mL
- MIC [7]: ≤ 0.12 µg/mL
- MIC [8]: > 16 µg/mL
- MIC [9]: ≤ 0.12 µg/mL
- MIC [10]: ≤ 0.12 µg/mL
- MIC [11]: 1 µg/mL
- T1/2 [12]: 14.4 min
- MIC [13]: 0.5 µg/mL
- MIC [14]: ≤ 0.12 µg/mL

SMILES: O.O=C(NC1CCNCC1)[C@@H]1CC[C@@H]2CN1C(=O)N2OS(=O)(=O)O [RELEBACTAM]
- MIC [1]: > 16 µg/mL
- MIC [2]: 0.5 µg/mL
- MIC [3]: > 16 µg/mL
- MIC [4]: > 16 µg/mL
- MIC [5]: 16 µg/mL
- MIC [6]: ≤ 0.12 µg/mL
- MIC [7]: ≤ 0.12 µg/mL
- MIC [8]: > 16 µg/mL
- MIC [9]: ≤ 0.12 µg/mL
- MIC [10]: 0.25 µg/mL
- MIC [11]: 16 µg/mL
- T1/2 [12]: 12.8 min
- MIC [13]: 1 µg/mL
- MIC [14]: 1 µg/mL

SMILES: O=C(NNC(=O)[C@@H]1CC[C@@H]2CN1C(=O)N2OS(=O)(=O)O)[C@@H]1CCCNC1 [ZIDEBACTAM]
- MIC [1]: 16 µg/mL
- MIC [2]: ≤ 0.12 µg/mL
- MIC [15]: ≤ 0.12 µg/mL
- MIC [3]: > 16 µg/mL
- MIC [5]: 8 µg/mL
- MIC [16]: ≤ 0.12 µg/mL
- MIC [17]: 16 µg/mL
- MIC [18]: ≤ 0.12 µg/mL
- MIC [19]: ≤ 0.12 µg/mL
- MIC [6]: ≤ 0.12 µg/mL
- MIC [7]: ≤ 0.12 µg/mL
- MIC [20]: ≤ 0.12 µg/mL
- MIC [21]: ≤ 0.12 µg/mL
- MIC [22]: ≤ 0.12 µg/mL
- MIC [23]: ≤ 0.12 µg/mL
- MIC [8]: 16 µg/mL
- MIC [24]: 8 µg/mL
- MIC [25]: ≤ 0.12 µg/mL
- MIC [9]: ≤ 0.12 µg/mL
- MIC [26]: > 16 µg/mL
- MIC [27]: ≤ 0.12 µg/mL
- MIC [28]: > 16 µg/mL
- MIC [29]: ≤ 0.12 µg/mL
- MIC [30]: > 16 µg/mL
- MIC [10]: ≤ 0.12 µg/mL
- MIC [31]: 8 µg/mL
- MIC [32]: ≤ 0.12 µg/mL
- MIC [33]: ≤ 0.12 µg/mL
- MIC [34]: 16 µg/mL
- T1/2 [12]: 3.3 min
- MIC [35]: 4 µg/mL
- MIC [13]: ≤ 0.12 µg/mL
- MIC [36]: ≤ 0.12 µg/mL
- MIC [37]: ≤ 0.12 µg/mL
- MIC [38]: ≤ 0.12 µg/mL
- MIC [14]: ≤ 0.12 µg/mL
